This note sets out measurements from ChEMBL document CHEMBL5325455, “Daphnanes diterpenes from the latex of Hura crepitans L. and their PKCζ-dependent anti-proliferative activity on colorectal cancer cells” (Bioorg Med Chem, 2023).

The source made the active and inactive calls. No cut-off for these calls is given here.

Assay [1] concerns Caco-2. The assay is described as follows: Cytotoxicity against human Caco-2 cells assessed as cell death. The format is functional, cell-based.
Assay [2] deals with Caco-2. The assay is described as follows: Cytostatic activity against human Caco-2 cells assessed as inhibition of cell growth at 1 ug/ml incubated for 48 hrs by MTS assay relative to control. The format is functional. Summed up:
(§1)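 Caco-2 cells were seeded at 40 000/well 48 h before dosing. Compound was diluted from a 10 mg/mL DMSO stock into medium (0.125, 0.5 or 1 µg/mL final; DMSO ≤0.01%) and added in triplicate for 48 h. Viability was read by MTS absorbance at 490 nm and expressed relative to the DMSO control.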

Assay [3] relates to Caco-2. Kind of assay: Cytostatic activity against human Caco-2 cells assessed as inhibition of cell growth at 1 ug/ml incubated for 48 hrs by MTS assay. The format is functional, cell-based. Particulars: dose 1.0 µg/ml. Summed up: as §1
On the technique in general: Formazan colour is commonly taken as a measure of viable cells.

For assay [4], the system named is Colorectal epithelial cell. Kind of assay: Cytostatic activity against human Colorectal epithelial cells isolated from patient with well-differentiated colonic adenocarcinoma and undergone nine courses of chemotherapy cultured as organoids at 1 ug/ml incubated for 48 hrs by CellTiter-Glo luminescence assay. The format is functional, cell-based. To be noted: dose 1.0 µg/ml. Summed up:
(§2)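 Primary colonic epithelial cells (3 control and 2 CRC patients) were expanded as organoids or spheroids in Matrigel with EGF/noggin/Wnt3a/R-spondin medium. Single cells were seeded at 2500/well and allowed 48 h to form colonoids, then exposed for 48 h at 0.01, 0.1 or 1 µg/mL, with 5FdU at 1 µg/mL as positive control. Viability was read by CellTiter-Glo luminescence versus DMSO or medium control.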
For orientation: ATP-based viability assays read luminescence as a measure of living cells.

Assay [5] deals with Colorectal epithelial cell. The assay is described as follows: Cytostatic activity against human Colorectal epithelial cells isolated from left colon of patient with recurrent diverticulitis cultured as organoids at 1 ug/ml incubated for 48 hrs by CellTiter-Glo luminescence assay. To be noted: dose 1.0 µg/ml. The format is functional, cell-based. Summed up: as §2
The subject of assay [6] is Colorectal epithelial cell. Kind of assay: Cytostatic activity against human Colorectal epithelial cells isolated from patient with fistulized sigmoiditis cultured as organoids at 1 ug/ml incubated for 48 hrs by CellTiter-Glo luminescence assay. It is filed as functional, cell-based. Particulars: dose 1.0 µg/ml. Summed up:
as §2

Assay [7] deals with Colorectal epithelial cell. Kind of assay: Cytostatic activity against human Colorectal epithelial cells isolated from left colon of patient with sigmoido-vaginal fistula for diverticulitis cultured as organoids at 1 ug/ml incubated for 48 hrs by CellTiter-Glo luminescence assay. It is filed as functional, cell-based. To be noted: dose 1.0 µg/ml. In outline: as §2
The subject of assay [8] is Colorectal epithelial cell. The assay is described as follows: Cytostatic activity against human Colorectal epithelial cells isolated from patient with well-differentiated colonic adenocarcinoma cultured as organoids at 1 ug/ml incubated for 48 hrs by CellTiter-Glo luminescence assay. The format is functional, cell-based. To be noted: dose 1.0 µg/ml. In outline:
as §2

For a further assay, the system named is Zika virus. The assay is described as follows: Antiviral activity against ZIKV expressing GFP reporter gene measured 24 hrs post infection. The format is functional, organism-based. Summed up:
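Cells in 96-well plates were exposed to serial concentrations starting at 50 µg/mL and infected with GFP-reporter Zika virus at MOI 1. At 24 h post-infection, cells were fixed in 3.7% PFA and GFP-positive cells were counted by flow cytometry.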
(A reporter such as luciferase makes a cellular process visible.)

A further assay concerns SARS-CoV-2. Kind of assay: Antiviral activity against SARS-CoV-2 assessed as reduction in progeny production measured 24 hrs post infection by PFU assay. The format is functional, organism-based. Particulars: Severe acute respiratory syndrome coronavirus 2, 24 h.
Assay [9] concerns Caco-2. The assay is described as follows: Upregulation of PKCdelta protein expression in human Caco-2 cells at 1 ug/ml incubated for 48 hrs by Western blot analysis. It is filed as functional, cell-based. To be noted: dose 1.0 µg/ml. In outline: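 Caco-2 cells, 0.25 × 10^6 per well, seeded 48 h before treatment; DMSO vehicle control. Optional 15 min pretreatment with 0.2 µM Gö6976. Cells lysed on ice after 48 h in pH 7.4 Tris/NaCl/Triton/EDTA buffer with protease and phosphatase inhibitors. 30 µg protein run on 4–15% SDS-PAGE, blotted to nitrocellulose, ECL detection. pSer664 and total PKCδ probed, ratio quantified, actin as loading control; one experiment.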

By inhibition is commonly meant how much of the control response was suppressed. Regarding `C=C(C)[C@]12C[C@@H](C)[C@@]34O[C@](/C=C/C=C/[C@H](O)CCCCCCCC)(O[C@@H]1[C@@H]3[C@@H]1O[C@]1(CO)[C@@H](O)[C@]1(O)C(=O)C(C)=C[C@H]14)O2`, the outcome in the assay with Caco-2 [1] was inactive. In addition, the inhibition at 1 µg/mL in the assay on Caco-2 [2] was around 25%.

Consider `C=C(C)[C@]12C[C@@H](C)[C@@]34O[C@](/C=C/[C@H](O)[C@@H](O)CCCCCCCCC)(O[C@@H]1[C@@H]3[C@@H]1O[C@]1(CO)[C@@H](O)[C@]1(O)C(=O)C(C)=C[C@H]14)O2`, for which, in the assay on Caco-2 [1], the outcome was inactive. In addition, in the assay with Caco-2 [3], the result was Active.

Turning to `O=c1[nH]c(=O)n([C@H]2C[C@H](O)[C@@H](CO)O2)cc1F`, the result in assay [4], in [5], in assay [6], in assay [7] and in assay [8] was inactive.

Broadly, the IC50 is the midpoint of a concentration-inhibition curve. Regarding `C=C(C)[C@]12C[C@@H](C)[C@@]34O[C@](/C=C/C=C/C(=O)CCCCCCCC)(O[C@@H]1[C@@H]3[C@@H]1O[C@]1(CO)[C@@H](O)[C@]1(O)C(=O)C(C)=C[C@H]14)O2`, the IC50 is above 50 µM in the assay with Zika virus and 50.2 µM in the assay on SARS-CoV-2. Moreover, the result with Caco-2 [1] was inactive. The inhibition at 1 µg/mL with Caco-2 [2] is around 25%.

For the molecule `C=C(C)[C@]12C[C@@H](C)[C@@]34O[C@](/C=C/C=C\C(=O)CCCCCCCC)(O[C@@H]1[C@@H]3[C@@H]1O[C@]1(CO)[C@@H](O)[C@]1(O)C(=O)C(C)=C[C@H]14)O2`, the result in the assay with Caco-2 [1] was inactive. Also, in the assay on Caco-2 [2], the inhibition at 1 µg/mL is around 25%.

For the molecule `C=C(C)[C@]1(O)C[C@@H](C)[C@]2(O)[C@H]([C@H]1O)[C@@H]1O[C@]1(COC(=O)CCCCCCCCCC(C)/C=C/CCCCC)[C@@H](O)[C@]1(O)C(=O)C(C)=C[C@H]12` (stereo not given in full), the IC50 in the assay on Zika virus was above 50 µM; with SARS-CoV-2, 34.2 µM. For the same molecule, the outcome with Caco-2 [1] and in the assay on Caco-2 [3] was inactive.

With `Cn1c2ccccc2c2c3c(c4c5ccccc5n(CCC#N)c4c21)CNC3=O`, the outcome with Caco-2 [9] was Active.
